The results in this text go back to ChEMBL document CHEMBL2321819, “Design of potent poxvirus inhibitors of the heterodimeric processivity factor required for viral replication” (J Med Chem, 2013).

Series [1] has as its system Vaccinia virus. Nature of the series: Antiviral activity against Vaccinia virus WR infected in African green monkey BSC1 cells after overnight incubation by crystal violet staining-based plaque reduction assay. In kind it is functional, organism-based. The settings on record: Orthopoxvirus vaccinia, BSC-1. On the technique in general: In a plaque reduction assay, fewer plaques than in the control indicate reduced infectivity or spread.

Series [2] can be described thus: Selectivity index, ratio of CC50 for African green monkey BSC1 cells to IC50 for Vaccinia virus WR. In kind it is functional, BSC-1.
For series [3], the system named is BSC-1. In words: (§1) Cytotoxicity against African green monkey BSC1 cells after 20 hrs by lactate dehydrogenase assay. The note with it: chlorocebus aethiops, bsc-1, 20 h. In kind it is cell-based. The gist of the method: (§2)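 Cytotoxicity in BSC-1 cells was measured by LDH release, with Neutral Red also used. Assays were run in triplicate and repeated at least twice. CC50 was obtained from a variable-slope four-parameter nonlinear regression fit. Values ≥100 μM were called not active.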

Series [4] deals with BSC-1. In words: Inhibition of 1 MOI of Vaccinia virus WR DNA polymerase processivity factor A20NT100-D4 complex infected in African green monkey BSC1 cells assessed as decrease in BrdU incorporation at 1 uM after 4 to 8 hrs by DAPI staining-based confocal microscopic analysis. In kind it is cell-based.
The subject of series [5] is Vaccinia virus. In words: Antiviral activity against 5 MOI of Vaccinia virus WR infected in African green monkey BSC1 cells assessed as decrease in virus-induced cytopathicity at 1 uM after 8 hrs relative to cidofovir. The class given is functional, organism-based. The settings on record: Orthopoxvirus vaccinia, BSC-1.
For series [6], the system named is Vaccinia virus. Nature of the series: Antiviral activity against 5 MOI of Vaccinia virus WR infected in African green monkey BSC1 cells assessed as decrease in virus-induced cytopathicity at 1 uM after 8 hrs relative to vehicle-treated control. The class given is functional, organism-based. The note with it: Orthopoxvirus vaccinia, BSC-1. (Cytopathic effects are the visible damage that an infection or toxin causes in cultured cells.)

Series [7] relates to BSC-1. Nature of the series: Inhibition of 1 MOI of Vaccinia virus WR DNA polymerase processivity factor A20NT100-D4 complex infected in African green monkey BSC1 cells assessed as decrease in A4 protein level after 12 hrs by Western blotting analysis. The class given is cell-based.
Series [8] deals with BSC-1. In words: Inhibition of 1 MOI of Vaccinia virus WR DNA polymerase processivity factor A20NT100-D4 complex infected in African green monkey BSC1 cells assessed as decrease in E3 protein level at 1 uM after 8 hrs by Western blotting analysis. The class given is cell-based. For orientation: In western blotting, separated proteins are transferred to a membrane and probed.

The test system of series [9] is BSC-1. In words: Inhibition of 5 MOI of Vaccinia virus WR DNA polymerase processivity factor A20NT100-D4 complex coexpressing recombinant L1 protein infected in African green monkey BSC1 cells assessed as reduction in EGFP expression at 1 uM after 8 hrs by fluorescence microscopic analysis. The class given is cell-based.
A short description of series [10]: as §1. In kind it is cell-based, BSC-1. The note with it: chlorocebus aethiops, BSC-1 cells. The gist of the method:
as §2

Series [11] concerns BSC-1. In words: Inhibition of 5 MOI of Vaccinia virus WR DNA polymerase processivity factor A20NT100-D4 complex coexpressing recombinant L1 protein infected in African green monkey BSC1 cells assessed as reduction in EGFP expression at 100 uM after 8 hrs by fluorescence microscopic analysis. The class given is cell-based.

Active and inactive are the calls of the source. No cut-off for these calls is given here.

With `COC(=O)c1[nH]c2cc(C)ccc2c1Sc1ccccc1`, in the series with Vaccinia virus [1], the concentration for half-maximal inhibition (IC50) came out at 10 µM.
Same read-out and setting: the value for `Cc1ccc2[nH]c(C(=O)OCc3ccccc3)c(Sc3ccc(Cl)cc3)c2c1` was not below 100 µM; that for `COC(=O)c1[nH]c2cc(C)ccc2c1Sc1cc(Cl)cc(Cl)c1` was not below 100 µM.
Still for that read-out and setting: the value for `Cc1ccc2[nH]c(C(=O)OC(C)C)c(Sc3ccc(Cl)cc3)c2c1` was not below 100 µM; that for `COC(=O)c1ccc(Sc2c(C(=O)O)[nH]c3cccc(C)c23)cc1` was not below 100 µM.
`CCn1c(C(=O)O)c(Sc2ccc(Cl)cc2)c2cc(C)ccc21`: the half-inhibitory concentration (IC50) in the series with Vaccinia virus [1] turned out to be 86 µM.
Take `Cc1ccc2c(Sc3cc(Cl)cc(Cl)c3)c(CCC(=O)O)[nH]c2c1`: in series [2], the “Ratio CC50/IC50” value is given as 152. In the series with BSC-1 [3], the midpoint of cytotoxicity, the CC50, lay at 36 µM. In addition, it took 0.244 µM to reach half-maximal inhibition with Vaccinia virus [1] (IC50).
`COC(=O)c1c(Sc2ccc(Cl)cc2)c2cc(C)ccc2n1C` displayed a half-maximal inhibitory concentration (IC50) with Vaccinia virus [1] not below 100 µM.
`CCn1c(C(=O)OC)c(Sc2ccc(Cl)cc2)c2cc(C)ccc21` gave a half-maximal inhibitory concentration (IC50) with Vaccinia virus [1] of 39 µM.
Still for that read-out and setting: next, `Cc1ccc2c(Sc3cccc(Cl)c3)c(C(=O)O)[nH]c2c1`: 51 µM; `Cc1cccc2c(Sc3ccc(Cl)cc3)c(C(=O)O)[nH]c12`: 74 µM; `CCc1ccc2c(Sc3cc(Cl)cc(Cl)c3)c(C(=O)O)[nH]c2c1`: 9 µM.
For `Cc1ccc2c(Sc3cc(Cl)cc(Cl)c3)c(CCC(N)=O)[nH]c2c1`, the “Ratio CC50/IC50” value in series [2] was found to be 374. Also, the CC50 in the series on BSC-1 [3] stood at 16 µM. Further, the inhibition entry with BSC-1 [4], in the series on BSC-1 [8] and in the series on BSC-1 [9] was “Active” throughout. The result with Vaccinia virus [5] and in the series on Vaccinia virus [6] was Active. In addition, the inhibition entry in the series with BSC-1 [7] was “Dose-dependent effect”. The molecule also returned an IC50 with Vaccinia virus [1] of 0.042 µM.
On to `COc1ccc(Sc2c(C(=O)O)[nH]c3cccc(C)c23)cc1`, for which the 50% inhibitory concentration (IC50) in the series with Vaccinia virus [1] is not below 100 µM.
Still for that read-out and setting: the value for `COc1ccc(Sc2c(C(=O)O)[nH]c3cc(C)ccc23)cc1` was not below 100 µM.
Regarding `COc1cccc2[nH]c(C(=O)O)c(Sc3ccc(Cl)cc3)c12`, the IC50 in the series with Vaccinia virus [1] was not below 100 µM.
On the same count and under the same terms, next, `Cc1cccc2[nH]c(C(=O)Oc3ccccc3)c(Sc3ccc(Cl)cc3)c12`: not below 100 µM.
For `Cc1ccc2c(Sc3cc(Cl)cc(Cl)c3)c(CC(N)=O)[nH]c2c1`, the “Ratio CC50/IC50” value in [2] is 570. Besides, the midpoint of cytotoxicity with BSC-1 [3], the CC50, lay at 26 µM. The same molecule showed an IC50 with Vaccinia virus [1] of 0.046 µM.
Turning to `Cc1ccc2c(Sc3cc(Cl)c(Cl)cc3Cl)c(C(=O)O)[nH]c2c1`, half-maximal inhibition with Vaccinia virus [1] (IC50) was put at 25 µM.
Same read-out and setting: the value for `Cc1cccc2[nH]c(C(=O)O)c(Sc3cc(Cl)c(Cl)cc3Cl)c12` was 18 µM; that for `CCOC(=O)c1[nH]c2cccc(C)c2c1Sc1ccc(Cl)cc1` was not below 100 µM; that for `Cc1ccc2c(Sc3ccc(Cl)cc3)c(C(=O)O)[nH]c2c1` was 82 µM.
The same measure, in the same setting: next, `Cc1ccc(C)c2c(Sc3ccc(Cl)cc3)c(C(=O)O)[nH]c12`: 50 µM.
For `Cc1ccc2c(Sc3cc(Cl)cc(Cl)c3)c(C(=O)O)[nH]c2c1`, the “Ratio CC50/IC50” value in series [2] turned out to be 11. Moreover, the 50% cytotoxic concentration (CC50) with BSC-1 [3] came out at 75 µM. The same molecule yielded a 50% inhibitory concentration (IC50) with Vaccinia virus [1] of 7 µM.
For `Cc1ccc2c(Sc3ccccc3)c(C(=O)O)[nH]c2c1`, the IC50 in the series with Vaccinia virus [1] was not below 100 µM.
As for `Cc1ccc2c(Sc3ccc(C(F)(F)F)cc3[N+](=O)[O-])c(C(=O)O)[nH]c2c1`, the 50% inhibitory concentration (IC50) in the series with Vaccinia virus [1] was not below 100 µM.
The molecule `Cc1ccc2c(Sc3ccc(C(F)(F)F)cc3)c(C(=O)O)[nH]c2c1` had an IC50 in the series with Vaccinia virus [1] of 33 µM.
`Cc1ccc2c(Sc3cc(Cl)cc(Cl)c3)c(CCCC(N)=O)[nH]c2c1` gave a CC50 at 20 h in series [10] not below 100 µM. The molecule further displayed an IC50 in the series on Vaccinia virus [1] of 0.208 µM.
As to `O=C(O)c1[nH]c2ccccc2c1Sc1cc(Cl)cc(Cl)c1`, 43 µM corresponded to half-maximal inhibition in the series on Vaccinia virus [1] (IC50).
`Cc1cccc2[nH]c(C(=O)O)c(Sc3ccc([N+](=O)[O-])cc3)c12` showed an IC50 in the series with Vaccinia virus [1] not below 100 µM.
In the case of `O=C(O)c1[nH]c2cc(Br)ccc2c1Sc1ccc(Cl)cc1`, in the series on Vaccinia virus [1], 51 µM corresponded to half-maximal inhibition (IC50).
As to `Cc1cccc2c(Sc3ccc(Cl)c(Cl)c3)c(C(=O)O)[nH]c12`, in the series on Vaccinia virus [1], the IC50 was found to be 35 µM.
Still for that read-out and setting: next, `Cc1cccc2c(Sc3cc(Cl)c(Cl)cc3Cl)c(C(=O)O)[nH]c12`: 21 µM; `O=C(O)c1[nH]c2cc(Cl)ccc2c1Sc1ccc(Cl)cc1`: 47 µM.
On the same count and under the same terms, next, `CCc1ccc2c(Sc3ccc(Cl)c(Cl)c3)c(C(=O)O)[nH]c2c1`: 42 µM.
On the same count and under the same terms, next, `Cc1ccc(Sc2c(C(=O)O)[nH]c3cccc(C)c23)cc1`: not below 100 µM; `CNC(=O)c1[nH]c2cc(C)ccc2c1Sc1cc(Cl)cc(Cl)c1`: not below 100 µM.
For the molecule `Cc1cccc2[nH]c(C(=O)O)c(Sc3ccc(Cl)cc3)c12`, it took 86 µM to reach half-maximal inhibition in the series with Vaccinia virus [1] (IC50).
In turn, `Cc1ccc2c(Sc3ccc(Br)cc3)c(C(=O)O)[nH]c2c1` returned a concentration for half-maximal inhibition (IC50) with Vaccinia virus [1] not below 100 µM.
Same read-out and setting: the value for `Cc1ccc2c(c1)c(Sc1ccc(Cl)cc1)c(C(=O)O)n2C` was not below 100 µM; that for `COC(=O)c1[nH]c2c(C)cccc2c1Sc1ccc(Cl)cc1` was 23 µM.
For the molecule `CCc1ccc2c(Sc3ccc(Cl)cc3)c(C(=O)O)[nH]c2c1`, in the series on Vaccinia virus [1], half-maximal inhibition (IC50) was put at 36 µM.
In turn, `CCCCCCNC(=O)CCc1[nH]c2cc(C)ccc2c1Sc1cc(Cl)cc(Cl)c1` registered a half-maximal cytotoxic concentration (CC50) in the series with BSC-1 [3] of 27 µM. Further, the IC50 in the series with Vaccinia virus [1] is not below 100 µM.
In the series with Vaccinia virus [1], `Cc1ccc2c(Sc3ccc(C(=O)O)cc3)c(C(=O)O)[nH]c2c1` yielded a half-maximal inhibitory concentration (IC50) not below 100 µM.
`Cc1ccc(Sc2c(C(=O)O)[nH]c3cc(C)ccc23)cc1`: the IC50 with Vaccinia virus [1] was not below 100 µM.
Consider `O=C(O)c1[nH]c2ccccc2c1Sc1ccc(Cl)cc1`, for which the IC50 with Vaccinia virus [1] is not below 100 µM.
On the same count and under the same terms, next, `COC(=O)c1[nH]c2cccc(C)c2c1Sc1ccc(Cl)cc1`: 21 µM.
Same read-out and setting: next, `CCOC(=O)c1[nH]c2ccc(C)cc2c1Sc1ccc(Cl)cc1`: not below 100 µM.
In the series on Vaccinia virus [1], `COC(=O)c1[nH]c2cc(C)ccc2c1Sc1ccc(Cl)cc1` had an IC50 of 19 µM.
Consider `O=C(O)c1[nH]c2cc(F)ccc2c1Sc1ccc(Cl)cc1`, for which the IC50 in the series with Vaccinia virus [1] is 40 µM.
On to `Nc1ccn(C[C@@H](CO)OCP(=O)(O)O)c(=O)n1`, for which the inhibition result in the series on BSC-1 [11] is “Active”.
`COC(=O)c1[nH]c2ccc(C)cc2c1Sc1ccc(Cl)cc1` gave an IC50 with Vaccinia virus [1] not below 100 µM.
On to `Cc1ccc2[nH]c(C(=O)Oc3ccccc3)c(Sc3ccc(Cl)cc3)c2c1`, for which, in the series with Vaccinia virus [1], the IC50 was not below 100 µM.
The molecule `Cc1ccc2c(Sc3ccc(Cl)cc3Cl)c(C(=O)O)[nH]c2c1` had an IC50 in the series on Vaccinia virus [1] of 37 µM.
As to `Cc1ccc2c(Sc3ccc(Cl)c(Cl)c3)c(C(=O)O)[nH]c2c1`, in the series on Vaccinia virus [1], the midpoint of inhibition, the IC50, lay at 34 µM.
Still for that read-out and setting: the value for `Cc1cccc2[nH]c(C(=O)OC(C)C)c(Sc3ccc(Cl)cc3)c12` was not below 100 µM; that for `Cc1ccc2[nH]c(C(=O)O)c(Sc3ccc(Cl)cc3)c2c1` was 46 µM.
As to `Cc1cccc2[nH]c(C(=O)OCc3ccccc3)c(Sc3ccc(Cl)cc3)c12`, the IC50 in the series on Vaccinia virus [1] is not below 100 µM.
For the molecule `Cc1ccc2c(Sc3cccc(F)c3)c(C(=O)O)[nH]c2c1`, half-maximal inhibition in the series on Vaccinia virus [1] (IC50) was put at 69 µM.

What is called IC50 is the concentration at which inhibition is half-maximal. As usually defined, the CC50 is the concentration giving 50% cytotoxicity.
